Data taken from paper PMC9975633 (Chinese Herbal Medicines, 2022).

Key:
[1] = system: Caco-2 cell monolayer; assay: Bidirectional transport of SKE and RAI in Caco-2 cell monolayer model; format: in vitro ADME, human; settings: Caco-2; for Cumulative transport mass (AP-BL): in SKE 0.025, 0.05, 0.1 mg/mL over time, Fig. 3
[2] = as above; format: in vitro ADME, human; settings: human; for Papp A→B at 0.05 mg/mL / Papp A→B at 0.1 mg/mL / Papp A→B at 0.025 mg/mL: Caco-2, Papp(A-B), Caco-2, AP-BL; for Papp A→B at 0.05 mg/mL / Papp A→B at 0.1 mg/mL / Papp A→B at 0.025 mg/mL / Papp B→A at 0.05 mg/mL / Papp B→A at 0.1 mg/mL / Papp B→A at 0.025 mg/mL: mean ± SD, n = 3; for Papp B→A at 0.05 mg/mL / Papp B→A at 0.1 mg/mL / Papp B→A at 0.025 mg/mL: Caco-2, Papp(B-A), Caco-2, BL-AP; for efflux ratio at 0.05 mg/mL / efflux ratio at 0.1 mg/mL / efflux ratio at 0.025 mg/mL: Caco-2, ER, ER=Papp(B-A)/Papp(A-B)
[3] = system: MRP; assay: Effect of MK-571; format: in vitro ADME, human; settings: 0.1 mg/mL SKE + 100 μmol/L MK-571; Caco-2; Fig. 4
How it was run: (§1)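 Caco-2 cells were seeded at 1×10^5/cm² on 0.4 µm inserts and grown about 20 d in DMEM with 10% FBS, then used once TEER exceeded 500 Ω·cm². After a 15 min HBSS equilibration, 0.1 mg/mL extract plus 100 µmol/L inhibitor was dosed AP or BL at 37 °C with 50 r/min shaking. Receiver was sampled with replacement and four anthraquinones were quantified by HPLC. Papp came from the slope, ER = Papp(B-A)/Papp(A-B), n=3.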

[4] = molecular target: P-gp (Homo sapiens, UniProt P08183); assay: Effect of verapamil; format: in vitro ADME; settings: 0.1 mg/mL SKE + 100 μmol/L verapamil; Caco-2; Fig. 4
Sequence of P-gp (P08183 whole entry): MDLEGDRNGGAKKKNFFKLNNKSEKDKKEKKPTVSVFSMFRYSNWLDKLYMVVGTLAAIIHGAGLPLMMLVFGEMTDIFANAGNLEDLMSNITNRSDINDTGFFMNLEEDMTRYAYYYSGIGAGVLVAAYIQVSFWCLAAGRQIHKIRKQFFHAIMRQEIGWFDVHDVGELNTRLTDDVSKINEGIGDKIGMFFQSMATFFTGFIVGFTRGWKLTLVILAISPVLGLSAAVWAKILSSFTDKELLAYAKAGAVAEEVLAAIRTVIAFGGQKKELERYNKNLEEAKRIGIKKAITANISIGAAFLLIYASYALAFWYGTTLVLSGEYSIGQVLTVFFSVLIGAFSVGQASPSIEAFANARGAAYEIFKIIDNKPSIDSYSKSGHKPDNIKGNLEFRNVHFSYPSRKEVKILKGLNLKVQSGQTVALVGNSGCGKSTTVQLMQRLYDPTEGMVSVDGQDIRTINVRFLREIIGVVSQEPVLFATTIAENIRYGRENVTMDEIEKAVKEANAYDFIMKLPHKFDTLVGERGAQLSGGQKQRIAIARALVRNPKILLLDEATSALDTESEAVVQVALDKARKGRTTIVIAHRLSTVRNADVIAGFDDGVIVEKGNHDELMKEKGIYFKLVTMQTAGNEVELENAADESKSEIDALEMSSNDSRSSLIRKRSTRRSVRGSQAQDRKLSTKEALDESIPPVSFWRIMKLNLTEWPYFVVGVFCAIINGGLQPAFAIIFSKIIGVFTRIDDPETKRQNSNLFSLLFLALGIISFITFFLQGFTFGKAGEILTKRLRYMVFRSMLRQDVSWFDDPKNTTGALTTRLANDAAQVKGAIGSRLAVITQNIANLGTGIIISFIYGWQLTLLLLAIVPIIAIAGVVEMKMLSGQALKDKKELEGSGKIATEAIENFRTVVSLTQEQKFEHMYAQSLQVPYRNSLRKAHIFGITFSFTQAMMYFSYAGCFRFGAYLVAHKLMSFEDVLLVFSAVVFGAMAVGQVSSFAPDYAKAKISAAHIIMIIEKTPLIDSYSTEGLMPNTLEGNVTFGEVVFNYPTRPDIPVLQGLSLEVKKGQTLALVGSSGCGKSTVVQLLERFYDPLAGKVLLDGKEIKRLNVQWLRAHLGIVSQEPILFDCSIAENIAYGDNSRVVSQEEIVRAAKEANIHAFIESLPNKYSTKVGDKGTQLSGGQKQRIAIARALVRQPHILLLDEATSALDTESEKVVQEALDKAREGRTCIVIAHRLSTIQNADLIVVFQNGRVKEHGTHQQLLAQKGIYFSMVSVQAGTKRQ
How it was run: as §1

[5] = ref Wang, Yang, & Song, 2001; cited from earlier work
[6] = system: rat different intestinal segments; assay: In situ single-pass intestinal perfusion in rats; format: in vivo, Sprague-Dawley rats; settings: same tested intestinal segment
How it was run: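 Male Sprague-Dawley rats (250 ± 50 g) were fasted overnight, anesthetized, and ~10 cm duodenum, jejunum or colon segments were cannulated and flushed with 37 °C saline. Krebs-Ringer perfusate held 22.50 mg/mL extract or matched pure anthraquinones (DMSO <1.0%). Flow was 1 mL/min for 5 min, then 0.2 mL/min for 30 min equilibration. Outflow was collected every 15 min to 120 min and analysed by HPLC. Peff was calculated from gravimetrically corrected volumes and segment length/radius.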

[7] = in RAI, contents as in 0.05 mg/mL SKE
[8] = in RAI, contents as in 0.1 mg/mL SKE

| Structure (SMILES) | Cumulative transport mass (AP-BL) [1] | Papp A→B at 0.05 mg/mL [2, 7] [×10⁻⁶ cm/s] | Papp A→B at 0.1 mg/mL [2, 8] [×10⁻⁶ cm/s] | Papp A→B at 0.025 mg/mL ([2]; in SKE) [×10⁻⁶ cm/s] | Papp A→B at 0.05 mg/mL ([2]; in SKE, 0.05 mg/mL) [×10⁻⁶ cm/s] | Papp A→B at 0.1 mg/mL ([2]; in SKE, 0.1 mg/mL) [×10⁻⁶ cm/s] | Papp B→A at 0.05 mg/mL [2, 7] [×10⁻⁶ cm/s] | Papp B→A at 0.1 mg/mL [2, 8] [×10⁻⁶ cm/s] | Papp B→A at 0.025 mg/mL ([2]; in SKE) [×10⁻⁶ cm/s] | Papp B→A at 0.05 mg/mL ([2]; in SKE, 0.05 mg/mL) [×10⁻⁶ cm/s] | Papp B→A at 0.1 mg/mL ([2]; in SKE, 0.1 mg/mL) [×10⁻⁶ cm/s] | ER after addition of MK571, compared with SKE group [3] | ER after addition of verapamil, compared with SKE group [4] | pKa [5] | Peff in RAI compared with SKE [6] | efflux ratio at 0.05 mg/mL [2, 7] | efflux ratio at 0.1 mg/mL [2, 8] | efflux ratio at 0.025 mg/mL ([2]; in SKE) | efflux ratio at 0.05 mg/mL ([2]; in SKE, 0.05 mg/mL) | efflux ratio at 0.1 mg/mL ([2]; in SKE, 0.1 mg/mL) | other results |
| --- | --- | --- | --- | --- | --- | --- | --- | --- | --- | --- | --- | --- | --- | --- | --- | --- | --- | --- | --- | --- | --- |
| O=C1c2cccc(O)c2C(=O)c2c(O)cc(CO)cc21 [Aloe-emodin, aloe-emodin] | time- and concentration-dependent | 15.1 ± 1.54 | 14.3 ± 1.06 | 19.6 ± 2.04 | 19.4 ± 1.47 | 17.6 ± 0.74 | 16.1 ± 1.83 | 17.3 ± 0.79 | 24 ± 0.59 | 23.4 ± 1.56 | 19.4 ± 1.65 | decreased | reduced the most | 8.64 | higher than those in SKE |  |  |  |  |  |  |
| Cc1cc(O)c2c(c1)C(=O)c1cccc(O)c1C2=O [Chrysophanol, chrysophanol] | time- and concentration-dependent | 8.99 ± 0.44 | 7.97 ± 1.06 | 6.23 ± 0.86 | 6.87 ± 0.23 | 6.63 ± 0.48 | 15.7 ± 1.05 | 13.2 ± 0.67 | 13.8 ± 0.65 | 13.9 ± 0.86 | 10.7 ± 0.15 | reduced the most | decreased | 8.58 | higher than those in SKE | 1.75 | 1.66 | 2.22 | 2.02 | 1.61 |  |
| Cc1cc(O)c2c(c1)C(=O)c1cc(O)cc(O)c1C2=O [Emodin, emodin] | time- and concentration-dependent | 7.74 ± 0.61 | 7.31 ± 0.97 | 7.4 ± 0.08 | 6.65 ± 0.16 | 6.24 ± 0.29 | 11.5 ± 0.27 | 11.8 ± 0.66 | 11.9 ± 1.11 | 10.6 ± 0.31 | 9.13 ± 0.42 | decreased | reduced the most | 5.70 | higher than those in SKE | 1.48 | 1.62 | 1.6 | 1.59 | 1.46 |  |
| O=C(O)c1cc(O)c2c(c1)C(=O)c1cccc(O)c1C2=O [Rhein, rhein] | time- and concentration-dependent | 35 ± 1.72 | 34.2 ± 1.13 | 27.4 ± 1.47 | 28.02 ± 0.14 | 31 ± 2.31 | 26.6 ± 1.03 | 30.1 ± 1.37 | 21 ± 0.4 | 20.5 ± 0.46 | 19.8 ± 0.37 |  |  | 4.72 | lower than that in SKE | 0.76 | 0.88 | 0.96 | 0.73 | 0.64 | Papp(A-B) as fold of Papp(B-A) ([1]; 0.025 mg/mL SKE): 1.4 fold; Papp(A-B) as fold of Papp(B-A) ([1]; 0.05 mg/mL SKE): 1.6 fold; ER (over all concentrations) ([1]; in RAI, contents as in 0.025-0.1 mg/mL SKE): lower than 1.0; ER (over all concentrations) ([1]; in SKE, 0.025-0.1 mg/mL): lower than 1.0 |
